Assay results published in ChEMBL document CHEMBL4368899, “Novel carbohydrate modified berberine derivatives: synthesis and in vitro anti-diabetic investigation” (Medchemcomm, 2019).

Assays:
HepG2 [1] = experiment: Antidiabetic activity in human HepG2 cells assessed as increase in glucose consumption at 5 ug/mL after 48 hrs by glucose oxidase method relative to berberine; type: functional
How it was run: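 HepG2 cells were grown in DMEM with 10% heat-inactivated FBS and penicillin/streptomycin. They were seeded at 2×10^5 cells per well and cultured 12 h at 37 °C in 5% CO2. Cells were then exposed to 5.0 µg mL⁻¹ compound for two days. A DMSO solvent control and a blank were run. Glucose was measured by glucose oxidase. Consumption = blank-well glucose minus glucose remaining in treated wells. Means ± SD, n = 8, expressed as % increase over berberine.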

HepG2 [2] = experiment: Cytotoxicity against human HepG2 cells after 12 hrs by CCK-8 assay; type: cell-based; settings: for IC50: Homo sapiens, HepG2, 12 h; for Activity: human, hepg2, 12 h
How it was run: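 Cells were cultured in DMEM/10% heat-inactivated FBS with penicillin/streptomycin at 37 °C, 5% CO2, and harvested with trypsin at 80–90% confluence. They were plated at 1×10^5 cells per mL, and medium was refreshed after 12 h. Cells were treated 12 h with 0.2–625 µg mL⁻¹ compound dissolved in 0.5% DMSO–water. CCK-8 was added for 4 h, then A570 read, correcting for compound colour. IC50 is relative to untreated cells as 100%. n = 3.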

[3] = Aqueous solubility of compound; type: physicochemical; settings: water
[4] = Stability of compound in acetonitrile/water at 1:1 ratio at pH 1.5 assessed as compound degradation after 5 hrs by HPLC analysis; type: physicochemical; settings: acetonitrile/water 1:1, pH 1.5; read-out: Drug degradation
How it was run: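 Remaining compound after 5 h was quantified by HPLC on a C8 column (250 × 4.6 mm, 5 µm). Elution used 50% acetonitrile in 0.05 mol L⁻¹ aqueous KH2PO4 at 1 mL min⁻¹, with detection at 320 nm.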

Row | solubility [3] [µg/mL] | degraded at 5 h [4] [%] | SMILES | Activity (HepG2 [1]) [%] | IC50 (HepG2 [2]) [µg/mL] | Activity (HepG2 [2])
1 |  |  | COc1ccc2cc3[n+](cc2c1OCc1cn([C@@H]2O[C@H](CO)[C@@H](O)[C@H]2O)nn1)CCc1cc2c(cc1-3)OCO2.[Cl-] | 14.83 | 44 | Dose-dependent effect
2 | 9000 | 0.3 | COc1ccc2cc3[n+](cc2c1OCc1cn([C@H]2O[C@H](CO)[C@@H](O)[C@H](O)[C@@H]2O)nn1)CCc1cc2c(cc1-3)OCO2.[Cl-] | 10.81 | 72.2 | Dose-dependent effect
3 |  |  | COc1ccc2cc3[n+](cc2c1OCc1cn([C@@H]2O[C@@H](C)[C@H](O)[C@@H](O)[C@H]2O)nn1)CCc1cc2c(cc1-3)OCO2.[Cl-] | -3.6 | 49.3 | Dose-dependent effect
4 |  |  | COc1ccc2cc3[n+](cc2c1OCc1cn([C@@H]2O[C@H](CO)[C@H](O)[C@H](O)[C@H]2O)nn1)CCc1cc2c(cc1-3)OCO2.[Cl-] | 0.21 | 59.3 | Dose-dependent effect
5 | 1750 | 1.8 | COc1ccc2cc3[n+](cc2c1OC)CCc1cc2c(cc1-3)OCO2.[Cl-] [BERBERINE CHLORIDE] |  | 53.9 | 
6 |  |  | COc1ccc2cc3[n+](cc2c1OCc1cn([C@@H]2O[C@H](CO)[C@@H](O)[C@H](O)[C@H]2O)nn1)CCc1cc2c(cc1-3)OCO2.[Cl-] | 2.23 | 62.9 | Dose-dependent effect
